Assay results as given in ChEMBL document CHEMBL2029317, “(Z)-2-(2-bromophenyl)-3-{[4-(1-methyl-piperazine)amino]phenyl}acrylonitrile (DG172): an orally bioavailable PPARβ/δ-selective ligand with inverse agonistic properties” (J Med Chem, 2012).
Calls of active or inactive are those of the source. The calls are words filed in the database; no cut-off is given here.

Assays:
[1] = target: T1, Peroxisome proliferator-activated receptor delta (Mus musculus) (UniProt P35396); test: Displacement of fluormone Pan-PPAR Green from mouse recombinant GST-tagged PPARbeta/delta LBD at 1 uM after 60 mins by TR-FRET assay
T1 sequence (whole entry): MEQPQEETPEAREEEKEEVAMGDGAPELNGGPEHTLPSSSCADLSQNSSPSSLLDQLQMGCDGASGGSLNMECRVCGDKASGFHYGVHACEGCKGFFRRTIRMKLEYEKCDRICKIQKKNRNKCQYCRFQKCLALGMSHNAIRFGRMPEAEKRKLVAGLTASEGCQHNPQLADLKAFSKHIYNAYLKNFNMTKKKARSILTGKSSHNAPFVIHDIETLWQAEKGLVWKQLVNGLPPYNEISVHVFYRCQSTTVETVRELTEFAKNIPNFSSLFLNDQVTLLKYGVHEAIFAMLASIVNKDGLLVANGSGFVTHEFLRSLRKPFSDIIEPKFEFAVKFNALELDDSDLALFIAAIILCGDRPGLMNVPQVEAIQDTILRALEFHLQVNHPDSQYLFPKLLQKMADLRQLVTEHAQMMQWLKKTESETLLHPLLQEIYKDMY
Method in brief: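 Competitive binding by LanthaScreen TR-FRET: recombinant GST-PPARβ/δ LBD, detected through a terbium-labelled anti-GST antibody, was incubated with Fluormone Pan-PPAR Green. Compound was tested at 1 μM. Read-out is the 520 nm/495 nm emission ratio after terbium excitation, as averages of triplicates ± SD.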

[2] = target: T2, Peroxisome proliferator-activated receptor gamma (Homo sapiens) (UniProt P37231); test: Displacement of fluormone Pan-PPAR Green from PPARgamma at 100 to 1000 nM after 60 mins by TR-FRET assay
T2 sequence (whole entry): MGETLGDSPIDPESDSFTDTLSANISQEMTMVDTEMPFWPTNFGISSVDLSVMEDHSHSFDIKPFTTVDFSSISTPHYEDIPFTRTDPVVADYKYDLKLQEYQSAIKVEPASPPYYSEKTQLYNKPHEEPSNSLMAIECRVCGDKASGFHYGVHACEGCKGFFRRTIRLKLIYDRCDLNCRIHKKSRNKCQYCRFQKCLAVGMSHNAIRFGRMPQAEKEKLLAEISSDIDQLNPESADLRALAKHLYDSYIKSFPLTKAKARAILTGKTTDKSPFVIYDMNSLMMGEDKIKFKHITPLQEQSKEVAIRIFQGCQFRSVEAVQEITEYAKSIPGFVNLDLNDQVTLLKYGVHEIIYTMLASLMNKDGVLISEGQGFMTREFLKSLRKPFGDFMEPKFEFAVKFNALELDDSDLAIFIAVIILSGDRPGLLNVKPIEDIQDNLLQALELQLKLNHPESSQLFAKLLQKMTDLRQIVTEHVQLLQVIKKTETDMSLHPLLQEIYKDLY

[3] = target: T3, Peroxisome proliferator-activated receptor delta (Mus musculus, UniProt P35396); test: Inverse agonist activity at PPARbeta/delta in mouse C2C12 cells assessed as inhibition of Angptl4 expression after 24 hrs by RT-qPCR analysis; format: functional, cell-based
T3 sequence (P35396 whole entry): T1 sequence (whole entry)

[4] = system: Macrophage; test: Inhibition of Angptl expression in mouse Ppard-knock out macrophages at 1 uM after 6 hrs by RT-qPCR analysis; format: functional, cell-based
Method in brief: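 Macrophages from Ppard null and wild-type mice were treated with compound (1 μM), agonist L165,041 (500 nM) or DMSO solvent for 6 h. Angptl4 mRNA was measured by RT-qPCR with L27 as the normalizer.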

[5] = system: Mus musculus; test: AUC (infinity) in CD1 mouse at 5 mg/kg, po; format: ADME, organism-based, Plasma; parameters: time infinity, dose 5 mg/kg, route oral; details: in vivo
Method in brief: (§1)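 Male CD-1 mice dosed iv by tail vein (1 mg/kg) or po by gastric gavage (5 mg/kg). Vehicle was DMSO/Solutol HS 15/PBS pH 7.4 (5/5/90, v/v/v). Blood was taken at eight time points from 10 min to 12 h, by parallel sampling of three mice per point. Plasma was acetonitrile-precipitated and analysed by HPLC-MS/MS, and basic PK parameters were derived.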

[6] = Cmax in CD1 mouse at 5 mg/kg, po; format: ADME, organism-based; parameters: dose 5 mg/kg, route oral; details: in vivo; method in brief: as §1
[7] = Half life in CD1 mouse at 5 mg/kg, po; format: ADME, organism-based; parameters: dose 5 mg/kg, route oral; details: in vivo; method in brief: as §1
[8] = Oral bioavailability in CD1 mouse at 5 mg/kg; format: ADME, organism-based; details: in vivo; method in brief: as §1
[9] = target: T1, Peroxisome proliferator-activated receptor delta (Mus musculus); details: 1 uM
[10] = target: T1, Peroxisome proliferator-activated receptor delta (Mus musculus); test: Displacement of fluormone Pan-PPAR Green from mouse recombinant GST-tagged PPARbeta/delta LBD after 60 mins by TR-FRET assay
[11] = Drug uptake in CD1 mouse blood at 5 mg/kg, po up to 30 mins

Activity [1] | Activity [2] | IC50 [3] [nM] | AUC [5] [ng·h/mL] | Cmax [6] [ng/mL] | half-life [7] [h] | bioavailability [8] [%] | inhibition [9] | Activity [10] | concentration at 0.5 h [11] [ng/mL] | Compound | inhibition [4]
Active | inactive | 9.5 | 137 | 94 | 10.6 | 72 | Active |  |  | CN1CCN(c2ccc(/C=C(\C#N)c3ccccc3Br)cc2)CC1 | inactive
Active | inactive | 52 |  |  |  |  |  | Active | ≤ 6 | CN(C)c1ccc(/C=C(\C#N)c2ccccc2Cl)cc1 | 
